Measurements taken from ChEMBL document CHEMBL3627607, “A Novel Pyrazolopyridine with in Vivo Activity in Plasmodium berghei- and Plasmodium falciparum-Infected Mouse Models from Structure-Activity Relationship Studies around the Core of Recently Identified Antimalarial Imidazopyridazines” (J Med Chem, 2015).
The source made the active and inactive calls. The calls are words filed in the database; no cut-off is given here.

What was measured:
Plasmodium berghei [1] = test: Antiplasmodial activity against Plasmodium berghei ANKA expressing GFP infected in mouse assessed as mouse cured from disease at 50 mg/kg, po qd for 4 days; format: functional, organism-based
[2] = Selectivity index, ratio of IC50 for African green monkey VERO cells to IC50 for multidrug resistant Plasmodium falciparum K1; format: toxicity, cell-based; settings: read-out: Ratio IC50
[3] = Drug level in mouse blood at 50 mg/kg, po after 24 hrs; format: ADME, organism-based; settings: blood, read-out: Drug uptake
Procedure, shortened: (§1)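 Snapshot whole-blood levels of parent and its sulfone metabolite at 1, 4 and 24 h after the first 50 mg/kg oral dose. Samples came from the P. berghei-infected efficacy mice, dosed in HPMC suspension vehicle.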

[4] = Selectivity index, ratio of IC50 for CHO cells to IC50 for multidrug resistant Plasmodium falciparum K1; format: toxicity, cell-based; settings: hamster, read-out: Ratio IC50
[5] = Selectivity index, ratio of IC50 for African green monkey VERO cells to IC50 for Plasmodium falciparum NF54; format: toxicity, cell-based; settings: read-out: Ratio IC50
Plasmodium falciparum = test: Antiplasmodial activity against Plasmodium falciparum 3D7 infected in po dosed non-myelodepleted NOD-SCID IL2Rgammanull mouse engrafted with human erythrocytes assessed as reduction of parasitemia level administered qd for 4 days; format: functional; settings: 3D7, po, 96 h
Procedure, shortened: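 P. falciparum-infected engrafted NSG mice were dosed orally once daily for four consecutive days. Blood parasitemia was monitored, and a 90% effective dose was derived along with the blood exposure at that dose.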

[6] = Tmax in Plasmodium falciparum 3D7 infected in non-myelodepleted NOD-SCID IL2Rgammanull mouse engrafted with human erythrocytes at 30 mg/kg, po; format: ADME, organism-based; settings: in vivo
Procedure, shortened: (§2)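 Humanized NSG mice infected with P. falciparum received one oral dose per day for 4 consecutive days. Blood was sampled for exposure, with levels of both parent and its main active metabolite measured. Tmax was taken from the blood concentration–time profile after oral dosing.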

Plasmodium berghei [7] = test: Antiplasmodial activity against Plasmodium berghei ANKA expressing GFP infected in mouse assessed as means survival days at 3 mg/kg, po qd for 4 days; format: functional
Procedure, shortened: (§3)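 Mice (n = 3) infected with GFP-transfected P. berghei ANKA. Compounds dissolved or suspended in HPMC vehicle (0.5% w/v hydroxypropylmethylcellulose, 0.5% v/v benzyl alcohol, 0.4% v/v Tween 80, 0.9% w/v NaCl in water). Dosed orally 4, 24, 48 and 72 h after infection. Parasitemia read by flow cytometry (detection limit 0.1%). Survival recorded as mean survival time in days.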

Plasmodium berghei [8] = test: Antiplasmodial activity against Plasmodium berghei ANKA expressing GFP infected in mouse assessed as reduction of parasitemia level at 3 mg/kg, po qd for 4 days measured on day 4 post last dose by flow cytometric analysis relative to control; format: functional; parameters: scale not given: the % may be the effect or the level left
Procedure, shortened: (§4)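 Mice (n = 3) infected with GFP-transfected P. berghei ANKA. Test agents were suspended in HPMC vehicle (0.5% w/v hydroxypropylmethylcellulose, 0.5% v/v benzyl alcohol, 0.4% v/v Tween 80, 0.9% w/v NaCl in water). Dosed orally at 4, 24, 48 and 72 h post-infection. Parasitemia read by flow cytometry on day 4 (96 h), detection limit 0.1%. Activity = control-minus-treated mean % parasitemia, relative to control.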

Blood [9] = test: Drug metabolism in rat blood assessed as 5-(3-(Cyclopropylsulfonyl)phenyl)-3-(4-(methylsulfonyl)-phenyl)pyrazolo[1,5-a]pyridine formation at 20 mg/kg, po and 5 mg/kg, iv by LC-MS/MS analysis; format: ADME, organism-based; settings: in vivo
Procedure, shortened: (§5)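 Metabolites identified by LC-ESI-MS/MS in blood samples from the rat PK study (oral and intravenous dosing).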

Plasmodium berghei [10] = test: Antiplasmodial activity against Plasmodium berghei ANKA expressing GFP infected in mouse assessed as reduction of parasitemia level at 50 mg/kg, po qd for 4 days measured on day 4 post last dose by flow cytometric analysis relative to control; format: functional; parameters: scale not given: the % may be the effect or the level left; procedure, shortened: as §4
Liver microsome [11] = test: Metabolic stability of the compound in human liver microsomes assessed as compound remaining at 0.1 uM after 30 mins by LC-MS/MS analysis; format: ADME; settings: 0.5 h
[12] = Tmax in Plasmodium falciparum 3D7 infected in non-myelodepleted NOD-SCID IL2Rgammanull mouse engrafted with human erythrocytes at 0.5 mg/kg, po; format: ADME, organism-based; settings: in vivo; procedure, shortened: as §2
Liver microsome [13] = test: Metabolic stability of the compound in rat liver microsomes assessed as compound remaining at 0.1 uM after 30 mins by LC-MS/MS analysis; format: ADME; settings: 0.5 h
[14] = AUC (0 to 8 hrs) in Plasmodium falciparum 3D7 infected in non-myelodepleted NOD-SCID IL2Rgammanull mouse engrafted with human erythrocytes at 10 mg/kg, po; format: ADME, organism-based; parameters: time < 8 hr, dose 10 mg/kg, route oral; settings: in vivo
Procedure, shortened: (§6)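 Engrafted NSG (scid IL2Rgc null) mice infected with P. falciparum were given one oral dose per day for four days. Blood was sampled to measure parent and its sulfone metabolite.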

[15] = Cmax in Plasmodium falciparum 3D7 infected in non-myelodepleted NOD-SCID IL2Rgammanull mouse engrafted with human erythrocytes at 0.5 mg/kg, po; format: ADME, organism-based; parameters: dose 0.5 mg/kg, route oral; settings: in vivo; procedure, shortened: as §6
[16] = Drug level in mouse blood at 50 mg/kg, po after 4 hrs; format: ADME, organism-based; settings: read-out: Drug uptake; procedure, shortened: as §1
[17] = Cmax in Plasmodium falciparum 3D7 infected in non-myelodepleted NOD-SCID IL2Rgammanull mouse engrafted with human erythrocytes at 30 mg/kg, po; format: ADME, organism-based; parameters: dose 30 mg/kg, route oral; settings: in vivo; procedure, shortened: as §6
Plasmodium berghei [18] = test: Antiplasmodial activity against Plasmodium berghei ANKA expressing GFP infected in mouse assessed as means survival days at 50 mg/kg, po qd for 4 days; format: functional; procedure, shortened: as §3
Rattus norvegicus = test: Volume of distribution in rat at 5 mg/kg, iv; format: ADME, organism-based; settings: in vivo
Blood [19] = test: Drug metabolism in rat blood assessed as metabolite formation from sulfone oxidation on pyrazole at 20 mg/kg, po and 5 mg/kg, iv by LC-MS/MS analysis; format: ADME, organism-based; settings: in vivo; procedure, shortened: as §5
Blood [20] = test: Drug metabolism in mouse assessed as 5-(3-(Cyclopropylsulfonyl)phenyl)-3-(4-(methylsulfonyl)-phenyl)pyrazolo[1,5-a]pyridine level in blood at 50 mg/kg, po after 4 hrs; format: ADME, organism-based; settings: in vivo; procedure, shortened: as §1
[21] = AUC (0 to 8 hrs) in Plasmodium falciparum 3D7 infected in non-myelodepleted NOD-SCID IL2Rgammanull mouse engrafted with human erythrocytes at 0.5 mg/kg, po; format: ADME, organism-based; parameters: dose 0.5 mg/kg, time < 8 hr, route oral; settings: in vivo; procedure, shortened: as §6
Plasmodium berghei [22] = test: Antiplasmodial activity against Plasmodium berghei ANKA expressing GFP infected in mouse assessed as means survival days at 10 mg/kg, po qd for 4 days; format: functional; procedure, shortened: as §3
[23] = AUC (0 to 2 hrs) in Plasmodium falciparum 3D7 infected in non-myelodepleted NOD-SCID IL2Rgammanull mouse engrafted with human erythrocytes at 0.1 mg/kg, po; format: ADME, organism-based; parameters: time < 2 hr, dose 0.1 mg/kg, route oral; settings: in vivo; procedure, shortened: as §6
[24] = AUC (0 to 23 hrs) in Plasmodium falciparum 3D7 infected in non-myelodepleted NOD-SCID IL2Rgammanull mouse engrafted with human erythrocytes at 30 mg/kg, po; format: ADME, organism-based; parameters: dose 30 mg/kg, time < 23 hr, route oral; settings: in vivo; procedure, shortened: as §6
Plasmodium berghei [25] = test: Antiplasmodial activity against Plasmodium berghei ANKA expressing GFP infected in mouse assessed as reduction of parasitemia level at 10 mg/kg, po qd for 4 days measured on day 4 post last dose by flow cytometric analysis relative to control; format: functional; parameters: scale not given: the % may be the effect or the level left; procedure, shortened: as §4
Blood [26] = test: Drug metabolism in mouse assessed as 5-(3-(Cyclopropylsulfonyl)phenyl)-3-(4-(methylsulfonyl)-phenyl)pyrazolo[1,5-a]pyridine level in blood at 50 mg/kg, po after 24 hrs; format: ADME, organism-based; settings: in vivo; procedure, shortened: as §1
[27] = Drug level in mouse blood at 50 mg/kg, po after 1 hr; format: ADME, organism-based; settings: read-out: Drug uptake; procedure, shortened: as §1
[28] = Half life in rat at 15 mg/kg, po; format: ADME, organism-based; settings: in vivo

C[S+]([O-])c1ccc(-c2cnn3ccc(-c4cccc(S(=O)(=O)C5CC5)c4)cc23)cc1 (stereo not given)
Activity (Plasmodium berghei [1]): Active
selectivity ratio [2]: > 1000
concentration at 24 h [3]: 30 nM
selectivity ratio [4]: > 1000
selectivity ratio [5]: > 1000
ED90 (Plasmodium falciparum): 0.5 mg/kg
Tmax [6]: 6 h
MSD (Plasmodium berghei [7]): 7 days
Activity (Plasmodium berghei [8]): 75%
Drug metabolism (Blood [9]): metabolite_detected
Activity (Plasmodium berghei [10]): 99.8%
Stability (Liver microsome [11]): Stable
Tmax [12]: 0.25 h
Stability (Liver microsome [13]): Stable
AUC(0-t) at 8 h [14]: 293 ng·h/mL
Cmax [15]: 4 ng/mL
concentration at 4 h [16]: 1780 nM
Cmax [17]: 226 ng/mL
MSD (Plasmodium berghei [18]): >30 days
Vd (Rattus norvegicus): 6.8 L/kg
Drug metabolism (Blood [19]): metabolite_detected
Drug metabolism (Blood [20]): 10.3 µM
AUC(0-t) at 8 h [21]: 12.1 ng·h/mL
MSD (Plasmodium berghei [22]): 8 days
AUC(0-t) at 2 h [23]: 2.1 ng·h/mL
AUC(0-t) at 23 h [24]: 1240 ng·h/mL
Activity (Plasmodium berghei [25]): 99.9%
Drug metabolism (Blood [26]): 3.1 µM
concentration at 1 h [27]: 2960 nM
half-life [28]: 1 h
